# Measurements: paper PMC3448790 (Biochemistry, 2012)
# Bridges are numbered along the chain shown (N, C = ends). Where no end group is shown, it is not given here.
# T1: GST-D3D4-ankyrin (GST fusion construct of the D3D4 domain of ankyrin), wild type (human, UniProt P16157 402-827)
# T1 sequence: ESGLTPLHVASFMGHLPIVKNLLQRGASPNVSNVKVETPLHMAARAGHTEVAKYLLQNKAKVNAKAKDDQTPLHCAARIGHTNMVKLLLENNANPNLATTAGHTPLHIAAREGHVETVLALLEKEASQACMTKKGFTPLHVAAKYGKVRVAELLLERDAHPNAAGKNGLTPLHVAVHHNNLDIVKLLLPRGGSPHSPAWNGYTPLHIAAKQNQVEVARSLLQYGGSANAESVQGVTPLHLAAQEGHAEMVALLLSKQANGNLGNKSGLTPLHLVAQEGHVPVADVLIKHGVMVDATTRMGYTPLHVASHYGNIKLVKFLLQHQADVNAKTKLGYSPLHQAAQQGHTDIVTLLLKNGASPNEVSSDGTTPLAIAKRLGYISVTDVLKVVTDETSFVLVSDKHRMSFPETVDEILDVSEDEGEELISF
# Experiments:
# [1] = molecular target: T1, GST-D3D4-ankyrin (GST fusion construct …); assay: pull-down
# [2] = molecular target: the molecule itself; assay: AUC
# [3] = tested on: GST-ankyrin; assay type: binding, human; conditions: GST-ankyrin 1 μM on glutathione-beads; cdB3 or mutant 1 μM; anti-cdB3 antibody
# Summary of the method: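 Purified GST-ankyrin was immobilized on glutathione beads and incubated 2 h with His6-tagged wild-type or mutant cdB3 expressed in E. coli. Beads were washed 3x with binding buffer, and captured cdB3 was quantified by dot blot with a locally prepared polyclonal anti-cdB3 antibody.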
# [4] = molecular target: T1, GST-D3D4-ankyrin (GST fusion construct …); assay: pull-down; remark: listed apart in the source
# [5] = tested on: GST-D3D4-ankyrin; assay type: binding, human; conditions: increasing concentrations of GST-D3D4-ankyrin; anti-ankyrin polyclonal antibodies
# [6] = tested on: glyceraldehyde-3-phosphate dehydrogenase (GAPDH); conditions: 2 μg/mL GAPDH, 2 min at room temperature, pH 7.0; 10 mM imidazole acetate; absorbance change at 340 nm
# [7] = tested on: GST-D3D4-ankyrin; assay: His-tag pull-down on Co2+-NTA agarose, bound GST-D3D4-ankyrin by GST activity; assay type: binding, human; conditions: immobilized cdB3 variants, pH 8.0, n=2
# Summary of the method: (§1)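 His6-tagged cdB3 (wild type or loop-deletion mutant) and GST-D3D4 ankyrin (wild type or charge-reversal mutant) were expressed in E. coli BL21(DE3)pLysS and purified. cdB3 was incubated at 4°C with increasing GST-ankyrin in pH 8.0 phosphate/KCl/imidazole buffer with 10% sucrose, 1 mg/ml BSA and PMSF. Complexes were captured on Co2+-NTA beads for 2 h, washed 3x and eluted with 250 mM imidazole. Equal cdB3 loading was checked by anti-cdB3 blot, and bound ankyrin was quantified by GST activity.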
# [8] = tested on: cdB3; assay: Binding of native or mutated GST-D3D4 ankyrin to His-tagged cdB3; design: species or system human; conditions: GST activity, n=2
# Summary of the method: as §1
molecule,measurement,setting,value
"CELVMDEKNQELC (disulfide 1-13) [cyclized loop 1 peptide (residues 63–73 of cdB3 with a cysteine at each end, disulfide-bonded)]",IC50,[1],~15 µM
"cdB3 ΔL1 (cdB3 with loop 1, residues 63–73, replaced by a diglycine bridge) (domain or fragment, human) MEELQDDYEDMMEENLEQEEYEDPDIPESQMEEPAAHDTEATATDYHTTSHPGTHKVYVELQGGRWMEAARWVQLEENLGENGAWGRPHLSHLTFWSLLELRRVFTKGTVLLDLQETSLAGVANQLLDRFIFEDQIRPQDREELLRALLLKHSHAGELEALGGVKPAVLTRSGDPSQPLLPQHSSLETQLFCEQGDGGTEGHSPSGILEKIPPDSEATLVLVGRADFLEQPVLGFVRLQEAAELEAVELPVPIRFLFVLLGPEAPHIDYTQLGRAAATLMSERVFRIDAYMAQSRGELLHSLEGFLDCSLVLPPTDAPSEQALLSLVPVQRELLRRRYQSSPAKPDSSFYKGLDLNGGPDDPLQQTGQLF",stoichiometry N,[2],2
"cdB3 ΔL1: mutant cdB3 with loop 1 (residues 63–73) replaced by a diglycine bridge (protein, left off: His6, C-terminal, kept) MEELQDDYEDMMEENLEQEEYEDPDIPESQMEEPAAHDTEATATDYHTTSHPGTHKVYVELQGGRWMEAARWVQLEENLGENGAWGRPHLSHLTFWSLLELRRVFTKGTVLLDLQETSLAGVANQLLDRFIFEDQIRPQDREELLRALLLKHSHAGELEALGGVKPAVLTRSGDPSQPLLPQHSSLETQLFCEQGDGGTEGHSPSGILEKIPPDSEATLVLVGRADFLEQPVLGFVRLQEAAELEAVELPVPIRFLFVLLGPEAPHIDYTQLGRAAATLMSERVFRIDAYMAQSRGELLHSLEGFLDCSLVLPPTDAPSEQALLSLVPVQRELLRRRYQSSPAKPDSSFYKGLDLNGGPDDPLQQTGQLF",affinity for immobilized GST-ankyrin by dot blot (in words),[3],no affinity for ankyrin
"cytoplasmic domain of band 3 (cdB3), wild type, with COOH-terminal His6-tag (domain or fragment, human) MEELQDDYEDMMEENLEQEEYEDPDIPESQMEEPAAHDTEATATDYHTTSHPGTHKVYVELQELVMDEKNQELRWMEAARWVQLEENLGENGAWGRPHLSHLTFWSLLELRRVFTKGTVLLDLQETSLAGVANQLLDRFIFEDQIRPQDREELLRALLLKHSHAGELEALGGVKPAVLTRSGDPSQPLLPQHSSLETQLFCEQGDGGTEGHSPSGILEKIPPDSEATLVLVGRADFLEQPVLGFVRLQEAAELEAVELPVPIRFLFVLLGPEAPHIDYTQLGRAAATLMSERVFRIDAYMAQSRGELLHSLEGFLDCSLVLPPTDAPSEQALLSLVPVQRELLRRRYQSSPAKPDSSFYKGLDLNGGPDDPLQQTGQLF",Kd,[4],~0.4 µM
"native cdB3: cytoplasmic domain of band 3 (protein, left off: His6, C-terminal, kept) MEELQDDYEDMMEENLEQEEYEDPDIPESQMEEPAAHDTEATATDYHTTSHPGTHKVYVELQELVMDEKNQELRWMEAARWVQLEENLGENGAWGRPHLSHLTFWSLLELRRVFTKGTVLLDLQETSLAGVANQLLDRFIFEDQIRPQDREELLRALLLKHSHAGELEALGGVKPAVLTRSGDPSQPLLPQHSSLETQLFCEQGDGGTEGHSPSGILEKIPPDSEATLVLVGRADFLEQPVLGFVRLQEAAELEAVELPVPIRFLFVLLGPEAPHIDYTQLGRAAATLMSERVFRIDAYMAQSRGELLHSLEGFLDCSLVLPPTDAPSEQALLSLVPVQRELLRRRYQSSPAKPDSSFYKGLDLNGGPDDPLQQTGQLF",GST-ankyrin binding by dot blot (in words),[5],usual prominent binding
same,inhibition of GAPDH,[6],90%
same,affinity for immobilized GST-ankyrin by dot blot (in words),[3],strong affinity
"CELVMDEKNQELC [linear loop 1 peptide (residues 63–73 of cdB3 with a cysteine at each end, reduced)]",IC50,[1],55 µM
"double loop deleted (ΔL1 + ΔL2) cdB3: combination of loop 1 and loop 2 deletion mutant (protein, left off: His6, C-terminal, kept) MEELQDDYEDMMEENLEQEEYEDPDIPESQMEEPAAHDTEATATDYHTTSHPGTHKVYVELQGGRWMEAARWVQLEENLGENGAWGRPHLSHLTFWSLLELRRVFTKGTVLLDLQETSLAGVANQLLDRFIFEDQIRPQDREELLRALLLKHSHAGELEALGGVKGGQPLLPQHSSLETQLFCEQGDGGTEGHSPSGILEKIPPDSEATLVLVGRADFLEQPVLGFVRLQEAAELEAVELPVPIRFLFVLLGPEAPHIDYTQLGRAAATLMSERVFRIDAYMAQSRGELLHSLEGFLDCSLVLPPTDAPSEQALLSLVPVQRELLRRRYQSSPAKPDSSFYKGLDLNGGPDDPLQQTGQLF",affinity for GST-ankyrin (in words),[7],no affinity could be detected
"mutated ankyrin: D3D4 domain of ankyrin with the four mutations N601D, K611E, E645K, and Q634E (protein, left off: GST, end not stated, kept) ESGLTPLHVASFMGHLPIVKNLLQRGASPNVSNVKVETPLHMAARAGHTEVAKYLLQNKAKVNAKAKDDQTPLHCAARIGHTNMVKLLLENNANPNLATTAGHTPLHIAAREGHVETVLALLEKEASQACMTKKGFTPLHVAAKYGKVRVAELLLERDAHPNAAGKNGLTPLHVAVHHNNLDIVKLLLPRGGSPHSPAWDGYTPLHIAAEQNQVEVARSLLQYGGSANAESVEGVTPLHLAAQKGHAEMVALLLSKQANGNLGNKSGLTPLHLVAQEGHVPVADVLIKHGVMVDATTRMGYTPLHVASHYGNIKLVKFLLQHQADVNAKTKLGYSPLHQAAQQGHTDIVTLLLKNGASPNEVSSDGTTPLAIAKRLGYISVTDVLKVVTDETSFVLVSDKHRMSFPETVDEILDVSEDEGEELISF",affinity of mutated ankyrin for cdB3 (in words),"[8]; N601D, K611E, Q634E, E645K mutant",unable to bind cdB3
"Wild-type ankyrin: GST fusion construct of the D3D4 domain of ankyrin (protein, left off: GST, end not stated, kept) ESGLTPLHVASFMGHLPIVKNLLQRGASPNVSNVKVETPLHMAARAGHTEVAKYLLQNKAKVNAKAKDDQTPLHCAARIGHTNMVKLLLENNANPNLATTAGHTPLHIAAREGHVETVLALLEKEASQACMTKKGFTPLHVAAKYGKVRVAELLLERDAHPNAAGKNGLTPLHVAVHHNNLDIVKLLLPRGGSPHSPAWNGYTPLHIAAKQNQVEVARSLLQYGGSANAESVQGVTPLHLAAQEGHAEMVALLLSKQANGNLGNKSGLTPLHLVAQEGHVPVADVLIKHGVMVDATTRMGYTPLHVASHYGNIKLVKFLLQHQADVNAKTKLGYSPLHQAAQQGHTDIVTLLLKNGASPNEVSSDGTTPLAIAKRLGYISVTDVLKVVTDETSFVLVSDKHRMSFPETVDEILDVSEDEGEELISF",Kd,[8]; read-out: apparent dissociation constant of ankyrin for cdB3,~0.4 µM
"ΔL2 cdb3: mutant cdB3 with a diglycine bridge in place of loop 2 (residues 175–185) (protein, left off: His6, C-terminal, kept) MEELQDDYEDMMEENLEQEEYEDPDIPESQMEEPAAHDTEATATDYHTTSHPGTHKVYVELQELVMDEKNQELRWMEAARWVQLEENLGENGAWGRPHLSHLTFWSLLELRRVFTKGTVLLDLQETSLAGVANQLLDRFIFEDQIRPQDREELLRALLLKHSHAGELEALGGVKGGQPLLPQHSSLETQLFCEQGDGGTEGHSPSGILEKIPPDSEATLVLVGRADFLEQPVLGFVRLQEAAELEAVELPVPIRFLFVLLGPEAPHIDYTQLGRAAATLMSERVFRIDAYMAQSRGELLHSLEGFLDCSLVLPPTDAPSEQALLSLVPVQRELLRRRYQSSPAKPDSSFYKGLDLNGGPDDPLQQTGQLF",affinity for GST-ankyrin (in words),[7],no affinity could be detected
